# Sampled rows, rich in hits. Any-hit rate of the full collection: about 0.99%.
# NPR2 activator: GC-B (human) receptor activation | P20594 | HEK293-GC-B cells, CNP EC30, cGMP TR-FRET; 0% at EC30 CNP, 100% saturating CNP | activation, % at 10 µM | 0.11% of 370,000 active;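 active means activation at 10 µM reaching about 35% in either raw or pattern-adjusted values, limit read from the data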
# Casp6 inh: caspase-6 (human) enzyme inhibition; P55212; purified caspase-6, Z-VEID-R110 cleavage fluorescence; inhibition, % at 12.5 µM; 0.53% of 350,000 active; AID 686996;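 active means mean inhibition across replicates at least about 35%, with every replicate also reaching that limit, limit read from the data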
# NSD2 inh: blocks human histone methyltransferase NSD2. inhibition, % at 12.5 µM. O96028. AID 743445. 0.54% of 310,000 active. NSD2 peptide methylation, AlphaScreen, 120 min; in the data active means inhibition above about 50%
# Target sequence (O96028 whole entry, looked up): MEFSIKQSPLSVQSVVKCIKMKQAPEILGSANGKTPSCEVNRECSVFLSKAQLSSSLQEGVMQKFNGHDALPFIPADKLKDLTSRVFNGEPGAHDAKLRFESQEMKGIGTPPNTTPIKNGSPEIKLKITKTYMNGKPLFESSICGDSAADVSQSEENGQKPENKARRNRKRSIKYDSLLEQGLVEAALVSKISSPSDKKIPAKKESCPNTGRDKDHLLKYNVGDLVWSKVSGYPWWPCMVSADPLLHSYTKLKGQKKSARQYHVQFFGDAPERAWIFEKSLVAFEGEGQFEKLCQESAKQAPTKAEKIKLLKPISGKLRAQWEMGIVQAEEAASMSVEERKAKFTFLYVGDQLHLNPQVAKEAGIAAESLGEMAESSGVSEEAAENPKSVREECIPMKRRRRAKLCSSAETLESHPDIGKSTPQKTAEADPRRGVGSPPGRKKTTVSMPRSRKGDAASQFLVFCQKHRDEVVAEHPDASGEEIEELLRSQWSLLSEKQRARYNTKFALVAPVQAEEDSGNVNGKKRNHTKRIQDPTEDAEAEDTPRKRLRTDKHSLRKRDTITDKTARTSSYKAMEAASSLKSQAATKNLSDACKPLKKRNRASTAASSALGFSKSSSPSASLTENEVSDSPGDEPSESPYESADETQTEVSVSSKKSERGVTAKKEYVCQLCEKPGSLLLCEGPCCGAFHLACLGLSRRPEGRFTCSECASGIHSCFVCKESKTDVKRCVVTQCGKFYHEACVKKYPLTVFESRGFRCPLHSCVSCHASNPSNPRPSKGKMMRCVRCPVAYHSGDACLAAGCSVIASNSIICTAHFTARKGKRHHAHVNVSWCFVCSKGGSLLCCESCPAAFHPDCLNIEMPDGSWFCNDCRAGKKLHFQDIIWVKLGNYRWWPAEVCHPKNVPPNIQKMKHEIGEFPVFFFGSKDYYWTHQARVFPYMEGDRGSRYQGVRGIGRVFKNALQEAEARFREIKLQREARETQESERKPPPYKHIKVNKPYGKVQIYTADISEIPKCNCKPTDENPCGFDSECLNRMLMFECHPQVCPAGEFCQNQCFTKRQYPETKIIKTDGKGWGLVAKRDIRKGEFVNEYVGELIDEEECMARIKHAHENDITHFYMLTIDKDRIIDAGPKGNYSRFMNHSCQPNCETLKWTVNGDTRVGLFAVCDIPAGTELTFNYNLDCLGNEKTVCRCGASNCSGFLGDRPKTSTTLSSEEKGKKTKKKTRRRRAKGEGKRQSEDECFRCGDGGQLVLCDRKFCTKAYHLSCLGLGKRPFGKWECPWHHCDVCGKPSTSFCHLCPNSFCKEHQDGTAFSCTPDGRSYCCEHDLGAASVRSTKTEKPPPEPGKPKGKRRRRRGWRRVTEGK
# CaV13 FRET inh: Disruptors of the CACNA1D IQ motif to Ca2+-dependent inactivation inhibitor domain association, primary screening, Förster resonance energy transfer in intact living …; HEK cells, CFP/YFP FRET ICDI-IQ, plate reader, 10 min; percent FRET-ratio fall versus neutral wells; 0.098% of 340,000 active; AID 743397; inhibition, % at 12.3 µM;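 active means mean replicate inhibition of at least 30% and at least 1% of replicates passing that level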
# FN deposition inh: fibronectin deposition inhibition | 0.086% of 350,000 active | AID 743247 | AH1F fibroblasts, Alexa488-fibronectin deposition fluorescence, overnight | inhibition, % at 12.6 µM;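 active means mean inhibition across replicates of 30% or more, regardless of how many single replicates reach that level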
#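 Material: AH1F fibroblast monolayer depositing Alexa488-labelled fibronectin into matrix | Input: 10000 AH1F cells/well | Medium: DMEM plus 2% serum, read in PBS | Reagent: Alexa488-fibronectin, 24 nM final in well | Compound dosing: One dose per compound, pinned | Schedule: 1 h adhesion, overnight exposure | Measured by: Fluorescence at 485 nm excitation, 525 nm emission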
# GC-A act: GC-A (human) enzyme activation | P16066 | HEK293 GC-A cells, cGMP TR-FRET, EC30 ANP; 0% at EC30 ANP, 100% saturating ANP | activation, % at 10 µM | 0.14% of 370,000 active | AID 1671463; in the data active means activation above about 40%
# A number is an active result; i = inactive; nt = not tested or not shown; + = active, no number.
SMILES,NPR2 activator,Casp6 inh,NSD2 inh,CaV13 FRET inh,FN deposition inh,GC-A act
Cc1cc(C(=O)COC(=O)c2cc(Cl)c(O)c(Cl)c2)c(C)n1C,i,57.8,i,i,i,i
CCNC(=O)[C@@H]1[C@@H](CO)[C@@H]2Cn3c(ccc(-c4ccccc4)c3=O)[C@H]1N2Cc1ccccc1,nt,i,nt,nt,nt,nt
C[C@H](CO)N1C[C@H](C)[C@@H](CN(C)CC2CC2)OCCCC[C@H](C)Oc2ccc(NC(=O)c3ccncc3)cc2C1=O,nt,i,nt,nt,nt,nt
C[C@@H]1CN([C@H](C)CO)C(=O)c2cccc(NC(=O)CCCCCC(=O)Nc3ccccc3N)c2O[C@@H]1CN(C)C(=O)Nc1ccc2c(c1)OCO2,nt,i,nt,nt,i,nt
CC1(C)OC(=O)C(=Cc2ccc(-c3ccc(Cl)c(C(=O)O)c3)o2)C(=O)O1,i,58,nt,i,nt,i
COC(=O)c1ccc2nc(-c3ccccc3)c(Cc3ccc(C)cc3)n2c1,38.9,i,nt,i,i,i
Cn1c(=O)n(Cc2ccccc2)c(=O)c2c1nc1n2CCCN1Cc1ccccc1,i,nt,i,nt,nt,i
CC(C)Cc1nnc(NC(=O)CSc2nc(N)cc(=O)[nH]2)s1,i,nt,i,i,+,i
Cc1ccc(Cn2c(=N)c(C(=O)NCC3CCCO3)cc3c(=O)n4cccc(C)c4nc32)cc1 (stereo unspecified),37.1,i,i,i,i,40.0
CCCCn1c(N)c(N(CCOC)C(=O)c2cc(-c3ccco3)nc3ccccc23)c(=O)[nH]c1=O,i,61,i,i,i,i
COc1ccc([N+](=O)[O-])cc1NS(=O)(=O)c1ccc(C(=O)N2CCCC2)cc1,i,i,i,i,34,i
CC1=NN(c2ccccc2)C(=O)/C1=C/c1ccc(-c2ccc(C)c(C(=O)O)c2)o1,i,i,i,i,i,i
O=C1CC(C(=O)Nc2ccccc2)C2(CCCCC2)O1 (stereo unspecified),i,nt,nt,i,nt,i
O=[N+]([O-])c1cc(-c2ccccc2)cc([N+](=O)[O-])c1O,i,i,i,i,i,i
Cc1sc2nc[nH]c(=O)c2c1-c1ccc(F)cc1,i,i,i,i,i,i
Cc1c(C=O)c(Cl)n(C)c(=O)c1C#N,i,51,nt,i,i,i
Nc1c(/C=C2/C=CC(=O)C(O)=C2)c(=O)nc2sc(CC(=O)N3CCCC3)nn12,i,48,119,i,i,i
C[C@@H]1CN([C@@H](C)CO)C(=O)c2cc(NC(=O)CCC(F)(F)F)ccc2O[C@@H](C)CCCCO[C@@H]1CN(C)C(=O)Nc1ccccc1,nt,i,nt,nt,i,nt
O=C1C=CC2=C3c4cc(O)c(O)cc4CC3(O)COC2=C1O (stereo unspecified),i,84.9,nt,nt,nt,i
O=C(CSc1nnc(Nc2ccccc2)s1)Nc1ccc(S(=O)(=O)N2CCOCC2)cc1,i,nt,i,i,nt,i
CCOc1ccccc1OCCC(=O)NNC(=O)Cn1nc(C)cc1C,i,46,i,i,i,i
CCCC#Cc1cnc2c(c1)C(=O)N([C@@H](C)CO)C[C@@H](C)[C@@H](CN(C)C(=O)C1CCC1)O2,nt,i,nt,nt,nt,nt
CC(C)CNc1nnnc2c1sc1nc(N3CCOCC3)c3c(c12)CCCC3,52,i,i,i,i,51
O=C(Cn1cnc([N+](=O)[O-])n1)c1ccccc1,i,i,i,i,i,i
CC1=CCC2C(=O)N(c3ccc4ccccc4n3)C(=O)C2C1 (stereo unspecified),i,nt,i,nt,nt,i
SMILES,NPR2 activator,Casp6 inh,NSD2 inh,CaV13 FRET inh,FN deposition inh,GC-A act
Cc1[nH]n(-c2ccccc2)c(=O)c1C(c1ccccc1[N+](=O)[O-])C(C#N)C#N (stereo unspecified),i,i,i,i,i,i
O=C(O)c1cc(-c2cccs2)nn1-c1cccc(Cl)c1,i,i,i,i,i,i
CCn1nc([N+](=O)[O-])c2c(-c3nc4ccccc4o3)c(N)n(CCCOC)c2c1=O,i,i,i,i,i,46
COc1ccc(NC(=O)CN2CCCC2)cc1,i,i,i,i,i,i
C=CCNc1nnnc2c1sc1nc(N3CCOCC3)c3c(c12)CCCC3,58,i,i,i,i,50
C[C@@H]1CN([C@H](C)CO)S(=O)(=O)c2ccc(C3=CCCC3)cc2O[C@@H]1CN(C)C(=O)c1ccccc1,nt,i,nt,nt,nt,nt
COc1ccc(OCCN2CCC(C(=O)NC(c3ccccn3)c3ccccc3OC)CC2)cc1 (stereo unspecified),i,49,i,i,i,i

# Compound activity: PubChem BioAssay, several laboratories
